Experimental findings from ChEMBL document CHEMBL4145697, “Replacement of a Naphthalene Scaffold in Kelch-like ECH-Associated Protein 1 (KEAP1)/Nuclear Factor (Erythroid-derived 2)-like 2 (NRF2) Inhibitors” (J Med Chem, 2018) are described below.

pIC50, pKd: −log10 of the molar value. Converted amounts (≈) assume the structure as drawn. The source made the active and inactive calls. No cut-off for these calls is given here.

A short description of series [1]: Kinetic solubility in pH 7.4 incubated for 1 hr by HPLC method. It is filed as physicochemical. The note with it: buffer, read-out: Kinetic_solubility.
Series [2] can be described thus: Stability in mouse liver microsomes assessed as compound remaining level at 200 uM incubated for 20 mins by LC-MS method. In kind it is ADME, microsome. As to conditions: read-out: Stability.
A further series has as its target Keap1/Nrf2 (Homo sapiens, UniProt Q14145). Kind of series: Inhibition of Keap1 Kelch domain (unknown origin) /Nrf2 (unknown origin) interaction using fluorescein-labeled 9-mer peptide containing NRF2 Neh2 domain ETGE motif by fluorescence anisotropy assay. In kind it is protein assay.
Series [3] has as its system Salmonella typhimurium. As to the kind of experiment: Cytotoxicity in Salmonella typhimurium TA98 at 1.5 to 1000 ug/well. It is filed as organism-based. As to conditions: salmonella enterica subsp. enterica serovar typhimurium. In outline: (§1)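 Mini-Ames plate incorporation; compounds dissolved in DMSO, tested at 1.5–1000 µg/well with and without Aroclor 1254-induced rat liver S9, alongside solvent and positive controls. Cells in top agar over minimal glucose agar; triplicate wells (vehicle sextuplicate), 37 ± 2 °C for 48–72 h. Cytotoxicity scored as fewer revertants per well and/or thinning or loss of background lawn relative to negative control.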

For series [4], the system named is Salmonella typhimurium. As to the kind of experiment: Mutagenicity in Salmonella typhimurium TA100 assessed as increase in number of revertant colonies at 1.5 to 1000 ug/well in presence of rat liver S9 fractions incubated for 48 to 72 hrs. It is filed as toxicity, organism-based. As to conditions: salmonella enterica subsp. enterica serovar typhimurium. The method, boiled down:
(§2)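 Reverse mutation at histidine locus in top agar (0.6% agar, 0.5% NaCl, histidine/biotin) with Aroclor 1254-induced rat liver S9 mix; DMSO vehicle, doses 1.5–1000 µg/well. Plated in triplicate wells (vehicle sextuplicate) on minimal glucose agar, 37 ± 2 °C for 48–72 h. Revertant colonies counted manually; fold-change over DMSO, p-values by two-tailed t-test.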

The next series relates to Escherichia coli. As to the kind of experiment: Cytotoxicity in Escherichia coli WP2 uvrA (pKM101) at 1.5 to 1000 ug/well. In kind it is organism-based. As to conditions: in vivo. The method, boiled down: as §1
A short description of series [5]: Stability in human liver microsomes assessed as compound remaining level at 1 uM incubated for 20 mins by LC-MS method.
A short description of series [6]: Lipophilicity, log D of the compound. In kind it is physicochemical. As to conditions: octanol/water.
For series [7], the system named is Salmonella typhimurium. As to the kind of experiment: Mutagenicity in Salmonella typhimurium TA98 assessed as increase in number of revertant colonies at 1.5 to 1000 ug/well in presence of rat liver S9 fractions incubated for 48 to 72 hrs. It is filed as toxicity, organism-based. The note with it: salmonella enterica subsp. enterica serovar typhimurium. The method, boiled down:
as §2

The nature of series [8]: Stability in mouse liver microsomes assessed as compound remaining level at 1 uM incubated for 20 mins by LC-MS method.
In series [9] the test system is Salmonella typhimurium. As to the kind of experiment: Cytotoxicity in Salmonella typhimurium TA1537 at 1.5 to 1000 ug/well. It is filed as organism-based. As to conditions: salmonella enterica subsp. enterica serovar typhimurium. In outline:
as §1

Series [10] has as its system Salmonella typhimurium. As to the kind of experiment: Cytotoxicity in Salmonella typhimurium TA100 at 1.5 to 1000 ug/well. It is filed as organism-based. The note with it: salmonella enterica subsp. enterica serovar typhimurium. The method, boiled down:
as §1

Series [11] relates to Salmonella typhimurium. As to the kind of experiment: Cytotoxicity in Salmonella typhimurium TA1535 at 1.5 to 1000 ug/well. The note with it: salmonella enterica subsp. enterica serovar typhimurium. It is filed as organism-based. In outline: as §1
In series [12] the test system is HaCaT. Kind of series: Effect on SOD2 gene expression in human HaCaT cells at 10 uM incubated for 6 hrs by qPCR method. In kind it is ADME, cell-based.
The target in series [13] is T1, Keap1/Nrf2 (Homo sapiens) (UniProt Q16236+Q14145). As to the kind of experiment: Inhibition of Keap1/Nrf2 interaction in human HaCaT cells assessed as increase in NRF2 nuclear accumulation at 10 uM incubated for 24 hrs by immunoblot assay. In kind it is cell-based.
Series [14] concerns the target T1, Keap1/Nrf2 (Homo sapiens). Kind of series: Inhibition of Keap1/Nrf2 interaction in human HaCaT cells assessed as increase in GCLC gene expression at 10 uM incubated for 6 hrs by qPCR method. It is filed as cell-based.
The target in series [15] is T1, Keap1/Nrf2 (Homo sapiens). As to the kind of experiment: Inhibition of Keap1/Nrf2 interaction in human HaCaT cells assessed as increase in NQO1 gene expression at 10 uM incubated for 24 hrs by qPCR method. It is filed as cell-based.
Series [16] addresses T1, Keap1/Nrf2 (Homo sapiens). As to the kind of experiment: Inhibition of Keap1/Nrf2 interaction in human HaCaT cells assessed as increase in HMOX1 gene expression at 10 uM incubated for 6 hrs by qPCR method. It is filed as cell-based.
Series [17] has as its target T1, Keap1/Nrf2 (Homo sapiens). As to the kind of experiment: Inhibition of Keap1/Nrf2 interaction in human HaCaT cells assessed as increase in GCLM gene expression at 10 uM incubated for 24 hrs by qPCR method. In kind it is cell-based.
Series [18] deals with T1, Keap1/Nrf2 (Homo sapiens). As to the kind of experiment: Inhibition of Keap1/Nrf2 interaction in human HaCaT cells assessed as increase in NRF2 nuclear accumulation at 10 uM incubated for 6 hrs by immunoblot assay. It is filed as cell-based.
Series [19] concerns the target T1, Keap1/Nrf2 (Homo sapiens). Kind of series: Inhibition of Keap1/Nrf2 interaction in human HaCaT cells assessed as increase in NQO1 protein expression at 10 uM incubated for 24 hrs by Western blot method. It is filed as cell-based. The method, boiled down:
(§3)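 HaCaT cells in DMEM, 10% FBS, 1% antibiotics, treated at 70–80% confluence with 10 μM compound or DMSO for 6 or 24 h in complete medium. Lysates (~40 μg protein) resolved by 10% SDS-PAGE, immunoblotted for NQO1; bands quantified against GAPDH, vehicle set to one arbitrary unit.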

The target of series [20] is Kelch-like ECH-associated protein 1 (Homo sapiens, UniProt Q14145). Kind of series: Binding affinity to Keap1 Kelch domain (unknown origin) by surface plasmon resonance assay.
Series [21] deals with T1, Keap1/Nrf2 (Homo sapiens). Kind of series: Inhibition of Keap1/Nrf2 interaction in human HaCaT cells assessed as increase in NQO1 gene expression at 10 uM incubated for 6 hrs by qPCR method. It is filed as cell-based.
The target in series [22] is T1, Keap1/Nrf2 (Homo sapiens). As to the kind of experiment: Inhibition of Keap1/Nrf2 interaction in human HaCaT cells assessed as increase in GCLC gene expression at 10 uM incubated for 24 hrs by qPCR method. It is filed as cell-based.
For series [23], the target named is T1, Keap1/Nrf2 (Homo sapiens). Kind of series: Inhibition of Keap1/Nrf2 interaction in human HaCaT cells assessed as increase in GCLM gene expression at 10 uM incubated for 6 hrs by qPCR method. It is filed as cell-based.
The test system of series [24] is HaCaT. As to the kind of experiment: Effect on SOD2 gene expression in human HaCaT cells at 10 uM incubated for 24 hrs by qPCR method. In kind it is ADME, cell-based.
In series [25] the target is T1, Keap1/Nrf2 (Homo sapiens). As to the kind of experiment: Inhibition of Keap1/Nrf2 interaction in human HaCaT cells assessed as increase in NQO1 protein expression at 10 uM incubated for 6 hrs by Western blot method. It is filed as cell-based. The method, boiled down: as §3
In series [26] the target is T1, Keap1/Nrf2 (Homo sapiens). Kind of series: Inhibition of Keap1/Nrf2 interaction in human HaCaT cells assessed as increase in HMOX1 gene expression at 10 uM incubated for 24 hrs by qPCR method. In kind it is cell-based.

Sequence of Keap1/Nrf2 (Q16236 whole entry, the tested form may be a part): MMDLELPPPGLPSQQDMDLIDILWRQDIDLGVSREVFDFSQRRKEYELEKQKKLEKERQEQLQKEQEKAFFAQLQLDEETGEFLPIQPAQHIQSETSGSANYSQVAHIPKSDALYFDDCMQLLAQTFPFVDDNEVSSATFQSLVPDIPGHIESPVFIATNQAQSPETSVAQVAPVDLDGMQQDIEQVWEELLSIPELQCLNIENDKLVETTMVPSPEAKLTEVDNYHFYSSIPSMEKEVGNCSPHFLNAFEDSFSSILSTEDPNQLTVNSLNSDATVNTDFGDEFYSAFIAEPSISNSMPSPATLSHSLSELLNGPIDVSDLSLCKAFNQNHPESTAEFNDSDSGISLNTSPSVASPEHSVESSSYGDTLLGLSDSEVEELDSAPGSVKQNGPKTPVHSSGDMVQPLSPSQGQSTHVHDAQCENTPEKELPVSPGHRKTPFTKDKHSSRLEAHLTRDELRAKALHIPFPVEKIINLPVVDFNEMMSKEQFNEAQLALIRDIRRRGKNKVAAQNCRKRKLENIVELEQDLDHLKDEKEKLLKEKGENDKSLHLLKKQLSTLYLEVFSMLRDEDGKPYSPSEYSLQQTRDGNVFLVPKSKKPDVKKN
Sequence of Keap1/Nrf2 (Q14145 whole entry, the tested form may be a part): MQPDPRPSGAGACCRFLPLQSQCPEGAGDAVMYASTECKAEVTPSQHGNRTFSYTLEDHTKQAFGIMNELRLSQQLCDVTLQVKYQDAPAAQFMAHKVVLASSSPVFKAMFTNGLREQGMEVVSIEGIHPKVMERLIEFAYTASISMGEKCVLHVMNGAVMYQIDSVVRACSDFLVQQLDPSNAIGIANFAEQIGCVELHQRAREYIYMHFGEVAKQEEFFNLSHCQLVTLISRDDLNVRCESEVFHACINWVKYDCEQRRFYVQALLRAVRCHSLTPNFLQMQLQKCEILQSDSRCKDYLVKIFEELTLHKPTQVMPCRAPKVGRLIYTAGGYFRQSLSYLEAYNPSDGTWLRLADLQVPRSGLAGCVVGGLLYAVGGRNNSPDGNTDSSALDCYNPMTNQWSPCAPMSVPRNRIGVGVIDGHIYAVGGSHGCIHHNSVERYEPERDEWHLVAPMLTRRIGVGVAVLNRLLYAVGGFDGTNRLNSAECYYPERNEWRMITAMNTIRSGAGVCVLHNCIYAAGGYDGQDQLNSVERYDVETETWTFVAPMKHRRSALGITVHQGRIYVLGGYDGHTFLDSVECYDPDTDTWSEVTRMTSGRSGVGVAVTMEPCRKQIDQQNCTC
T1 sequence (Q14145 whole entry, looked up): as the sequence (Q14145 whole entry, the tested form may be a part) above
T1 sequence (Q16236 whole entry, looked up): as the sequence (Q16236 whole entry, the tested form may be a part) above
Sequence of Kelch-like ECH-associated protein 1 (Q14145 whole entry, the tested form may be a part): as the sequence (Q14145 whole entry, the tested form may be a part) above

`COc1ccc(S(=O)(=O)N(CC(N)=O)c2ccc(N(CC(N)=O)S(=O)(=O)c3ccc(OC)cc3)c3ccccc23)cc1`: the solubility kinetic at 1 h in series [1] turned out to be 22 µM (≈ 13.5 µg/mL). In addition, in series [2], the remaining at 20 min, 200 µM was 0%.

Regarding `COc1ccc(S(=O)(=O)N(CC(=O)O)C(=O)c2ccccc2C(=O)N(CC(=O)O)S(=O)(=O)c2ccc(OC)cc2)cc1`, the negative logarithm of the IC50 (pIC50) against Keap1/Nrf2 was less than 4.60.

In turn, `COc1ccc(S(=O)(=O)N(CC(=O)O)Cc2ccccc2CN(CC(=O)O)S(=O)(=O)c2ccc(OC)cc2)cc1` gave a negative-log IC50 (pIC50) on Keap1/Nrf2 of less than 4.60.

As for `COc1ccc(S(=O)(=O)N(CC=CCN(CC(=O)O)S(=O)(=O)c2ccc(OC)cc2)CC(=O)O)cc1` (mixture of isomers), at Keap1/Nrf2, the negative logarithm of the IC50 (pIC50) was less than 4.60.

The molecule `COc1ccc(S(=O)(=O)Nc2nnc(NS(=O)(=O)c3ccc(OC)cc3)c3ccccc23)cc1` gave a pIC50 at Keap1/Nrf2 of less than 4.60.

Turning to `COc1ccc(S(=O)(=O)Nc2ccc(NS(=O)(=O)c3ccc(OC)cc3)c3ncccc23)cc1`, on Keap1/Nrf2, the pIC50 was less than 4.60.

On to `COc1ccc(S(=O)(=O)N(CC(=O)O)c2ccc(N(CC(=O)O)S(=O)(=O)c3ccc(OC)cc3)c3ccccc23)cc1`, for which the Activity entry is on record as “Non-Toxic” in the series on Salmonella typhimurium [3]; “Dose-dependent effect” in the series on Salmonella typhimurium [4]; “Non-Toxic” in the series on Escherichia coli; “Dose-dependent effect” in the series on Salmonella typhimurium [7]; “Non-Toxic” in the series on Salmonella typhimurium [9]; “Non-Toxic” with Salmonella typhimurium [10]. In addition, the Activity result in the series with Salmonella typhimurium [11] was “Non-Toxic”. For the same molecule, the Stability entry in series [5] and in series [8] was “Stable” each time. In [6], the pH-dependent lipophilicity (logD) was -1.9. Moreover, in series [1], the solubility kinetic at 1 h turned out to be 440 µM (≈ 270 µg/mL).

On to `COc1ccc(S(=O)(=O)N(CC(=O)O)c2ccc(N(CC(=O)O)S(=O)(=O)c3ccc(OC)cc3)c3ncccc23)cc1`, for which the Activity result with HaCaT [12] and in the series on HaCaT [24] was “Non-Toxic” throughout. In addition, the inhibition entry in series [13], in [14], in series [15], in series [17], in series [18] and in [19] was “Active” throughout. Also, the inhibition result in [21], in [22], in series [23] and in series [25] was “Active” throughout. For the same molecule, the inhibition result in series [16] and in series [26] was “inactive” in each case. Also, in series [20], the pKd is 6.99. Also, the pIC50 against Keap1/Nrf2 is 7.00.

As to `COc1ccc(S(=O)(=O)N(CC(=O)O)c2ccc(N(CC(=O)O)S(=O)(=O)c3ccc(OC)cc3)cc2)cc1`, the pIC50 at Keap1/Nrf2 is 6.01.

Take `COc1ccc(S(=O)(=O)Nc2ccc(NS(=O)(=O)c3ccc(OC)cc3)c3[nH]ccc23)cc1`: on Keap1/Nrf2, the pIC50 was less than 4.60.

Consider `COc1ccc(S(=O)(=O)N(CC(=O)O)c2ccc(N(CC(=O)O)S(=O)(=O)c3ccc(OC)cc3)nc2)cc1`, for which the pIC50 against Keap1/Nrf2 was less than 4.60.

In turn, `COc1ccc(S(=O)(=O)N(CC(=O)O)c2ccc(N(CC(=O)O)S(=O)(=O)c3ccc(OC)cc3)c3[nH]ccc23)cc1` had a pIC50 against Keap1/Nrf2 of 5.89.

Regarding `COc1ccc(S(=O)(=O)Nc2ccc(NS(=O)(=O)c3ccc(OC)cc3)c3ccccc23)cc1`, in [1], the solubility kinetic at 1 h is 5.4 µM (≈ 2.69 µg/mL). Moreover, the remaining at 20 min, 200 µM in [2] was 15%.

Consider `COc1ccc(S(=O)(=O)N(CC(=O)O)c2cnc(N(CC(=O)O)S(=O)(=O)c3ccc(OC)cc3)c3ccccc23)cc1`, for which the Activity result in the series on Salmonella typhimurium [3], in the series on Escherichia coli, in the series on HaCaT [12], in the series with Salmonella typhimurium [9], in the series on HaCaT [24] and in the series on Salmonella typhimurium [10] was “Non-Toxic” each time. Moreover, the Activity entry in the series on Salmonella typhimurium [11] is “Non-Toxic”. In addition, the logD in series [6] is recorded as -1.7.
